{"source": "ChEMBL document CHEMBL1124725", "about": "“Inhibition of steroid 5 alpha-reductase by unsaturated 3-carboxysteroids” (J Med Chem, 1990)", "key": {"[1]": {"biological_target": "T1, 3-oxo-5-alpha-steroid 4-dehydrogenase 2 (Homo sapiens, UniProt P31213)", "T1 sequence (P31213 whole entry)": "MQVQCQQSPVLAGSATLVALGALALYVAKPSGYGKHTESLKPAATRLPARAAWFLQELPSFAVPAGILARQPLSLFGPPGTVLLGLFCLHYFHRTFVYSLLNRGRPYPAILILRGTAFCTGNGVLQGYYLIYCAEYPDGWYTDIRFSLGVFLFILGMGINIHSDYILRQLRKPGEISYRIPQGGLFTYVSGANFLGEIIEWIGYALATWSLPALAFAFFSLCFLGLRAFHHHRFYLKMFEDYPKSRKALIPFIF", "assay": "In vitro inhibition of Steroid 5-alpha-reductase in human prostatic tissue.", "settings": "read-out: Ki app", "in_short": "(§1)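 Microsomes from surgically derived benign hyperplastic human prostate. Incubation was in 50 mM sodium citrate, pH 5.0, with 400 μM NADPH at 37 °C for 20–30 min, with ≤20% of T consumed. The reaction was quenched with ethyl acetate, and the read-out was total 5α-reduced products (DHT + ADIOL). Ki,app came from Dixon plots, or IC50 if nonlinear; ranges span microsome preparations.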"}, "[2]": {"biological_target": "T2, Steroid 5-alpha-reductase (Rattus norvegicus, UniProt P24008+P31214)", "T2 sequence (P24008 whole entry)": "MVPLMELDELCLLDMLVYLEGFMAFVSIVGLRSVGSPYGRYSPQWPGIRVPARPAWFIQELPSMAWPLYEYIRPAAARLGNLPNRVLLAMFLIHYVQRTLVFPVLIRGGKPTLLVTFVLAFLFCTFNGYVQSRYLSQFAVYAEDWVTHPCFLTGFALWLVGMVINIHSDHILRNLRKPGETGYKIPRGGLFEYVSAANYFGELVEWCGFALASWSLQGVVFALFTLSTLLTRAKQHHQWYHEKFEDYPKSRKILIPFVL", "T2 sequence (P31214 whole entry)": "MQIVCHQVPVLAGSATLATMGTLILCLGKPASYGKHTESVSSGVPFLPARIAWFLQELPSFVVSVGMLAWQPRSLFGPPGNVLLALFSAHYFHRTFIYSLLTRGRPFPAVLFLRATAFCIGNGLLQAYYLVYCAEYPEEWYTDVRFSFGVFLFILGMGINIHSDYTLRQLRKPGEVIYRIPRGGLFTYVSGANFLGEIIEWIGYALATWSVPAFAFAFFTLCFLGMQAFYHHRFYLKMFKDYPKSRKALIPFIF", "assay": "In vitro inhibition of Steroid 5-alpha-reductase in rat ventral prostates.", "assay_type": "tissue-based, Prostate gland", "in_short": "(§2)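 Rat ventral prostate microsomes were incubated with [14C]T (1.2 μM) and test compound (0–10 μM), both dried from ethanol. Buffer was 20 mM sodium phosphate, pH 6.6, with 400 μM NADPH, at 37 °C for 20–30 min, keeping T consumption ≤20%. After ethyl acetate quench, DHT plus […] formation was measured. Apparent Ki came from Dixon analysis, or IC50 for hyperbolic inhibition; ranges reflect different enzyme preparations.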"}, "[3]": {"biological_target": "T1, 3-oxo-5-alpha-steroid 4-dehydrogenase 2", "assay": "In vitro inhibitory activity against Steroid 5-alpha-reductase was determined in human prostatic tissue expressed as apparent inhibition constant; Range is 7-18", "settings": "read-out: Ki app"}, "[4]": {"biological_target": "T2, Steroid 5-alpha-reductase", "assay": "In vitro inhibitory activity against Steroid 5-alpha-reductase was determined in rat ventral prostates expressed as apparent inhibition constant; Range is 35-50", "assay_type": "tissue-based, Prostate gland", "in_short": "as §2"}, "[5]": {"biological_target": "T1, 3-oxo-5-alpha-steroid 4-dehydrogenase 2", "assay": "In vitro inhibitory activity against Steroid 5-alpha-reductase was determined in human prostatic tissue expressed as apparent inhibition constant; Range is 7-12", "settings": "read-out: Ki app", "in_short": "as §1, with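 “prostate. [14C]T (1.2 μM) and inhibitor (0–10 μM) were dried down from ethanol.” for “prostate.”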"}, "[6]": {"biological_target": "T2, Steroid 5-alpha-reductase", "assay": "In vitro inhibitory activity against 5-alpha reductase was determined in rat ventral prostates expressed as apparent inhibition constant", "assay_type": "tissue-based, Prostate gland", "in_short": "as §2"}, "[7]": {"biological_target": "T1, 3-oxo-5-alpha-steroid 4-dehydrogenase 2", "assay": "In vitro inhibitory activity against 5-alpha reductase was determined in human prostatic tissue expressed as apparent inhibition constant", "settings": "read-out: Ki app", "in_short": "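Microsomes from surgically obtained benign hyperplastic human prostate; 50 mM sodium citrate, pH 5.0, 37 °C, 20–30 min. Substrate [14C]testosterone 1.2 μM, NADPH 400 μM final, inhibitor 0–10 μM. Read-out is conversion to total 5α-reduced metabolites (DHT plus 5α-androstanediol), keeping T consumption ≤20%. Ki,app from Dixon analysis for linear inhibitors; ranges given across microsome preparations.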"}, "[8]": {"biological_target": "T1, 3-oxo-5-alpha-steroid 4-dehydrogenase 2", "assay": "In vitro inhibitory activity against Steroid 5-alpha-reductase was determined in human prostatic tissue expressed as apparent inhibition constant; Range is 700-900"}, "[9]": {"biological_target": "T2, Steroid 5-alpha-reductase", "assay": "In vitro inhibitory activity against Steroid 5-alpha-reductase was determined in rat ventral prostates expressed as apparent inhibition constant; Range is 20-30", "assay_type": "tissue-based, Prostate gland", "in_short": "as §2"}}, "note": "pIC50, pKi: −log10 of the molar value."}
{"smiles": "CC(C)N(C(=O)[C@H]1CCC2C3CCC4=C[C@@H](C(=O)O)CC[C@]4(C)C3CC[C@@]21C)C(C)C", "note": "(stereo partly drawn)", "values": [{"measurement": "pKi", "setting": "[1]", "result": 6.70}, {"measurement": "Ki app", "setting": "[2]", "result": 2000, "unit": "nM"}]}
{"smiles": "CC(C)N(C(=O)[C@H]1CCC2C3CCC4=C[C@@](O)(C(=O)O)CC[C@]4(C)C3CC[C@@]21C)C(C)C", "note": "(stereo partly drawn)", "values": [{"measurement": "pKi", "setting": "[1]", "result": 6.49}, {"measurement": "Ki app", "setting": "[2]", "result": "> 10000", "unit": "nM"}]}
{"smiles": "CC(C)N(C(=O)[C@H]1CCC2C3CC=C4C=C(C(=O)O)CC[C@@H]4C3CC[C@@]21C)C(C)C", "note": "(stereo partly drawn)", "values": [{"measurement": "Ki app", "setting": "[2]", "result": 140, "unit": "nM"}]}
{"smiles": "CC(C)N(C(=O)[C@H]1CCC2C3CC[C@H]4CC(C(=O)O)=CC[C@]4(C)C3CC[C@@]21C)C(C)C", "note": "(stereo partly drawn)", "values": [{"measurement": "pKi", "setting": "[1]", "result": 7.07}, {"measurement": "Ki app", "setting": "[2]", "result": 110, "unit": "nM"}]}
{"smiles": "CC1=C2C=C(C(=O)O)CC[C@]2(C)C2CC[C@@]3(C)C(CC[C@@H]3C(=O)N(C(C)C)C(C)C)C2C1", "note": "(stereo partly drawn)", "values": [{"measurement": "Ki app", "setting": "[2]", "result": 200, "unit": "nM"}]}
{"smiles": "CC(C)N(C(=O)[C@H]1CCC2C3CCC4=C[C@H](C(=O)O)CC[C@]4(C)C3CC[C@@]21C)C(C)C", "note": "(stereo partly drawn)", "values": [{"measurement": "pKi", "setting": "[1]", "result": 6.24}, {"measurement": "Ki app", "setting": "[2]", "result": "> 10000", "unit": "nM"}]}
{"smiles": "CC(C)N(C(=O)[C@H]1CC[C@H]2[C@@H]3CC[C@H]4C(F)=C(C(=O)O)CC[C@]4(C)[C@H]3CC[C@]12C)C(C)C", "values": [{"measurement": "Ki app", "setting": "[2]", "result": 35, "unit": "nM"}]}
{"smiles": "CC(C)N(C(=O)[C@H]1CCC2C3CC=C4C=C(C(=O)O)CC[C@]4(C)C3CC[C@@]21C)C(C)C", "note": "(stereo partly drawn)", "values": [{"measurement": "pKi", "setting": "[3]", "result": 8.15}, {"measurement": "Ki app", "setting": "[4]", "result": 35, "unit": "nM"}]}
{"smiles": "CC1=C(C(=O)O)CC[C@@]2(C)C1=CCC1C2CC[C@@]2(C)C1CC[C@@H]2C(=O)N(C(C)C)C(C)C", "note": "(stereo partly drawn)", "values": [{"measurement": "pKi", "setting": "[1]", "result": 7.46}, {"measurement": "Ki app", "setting": "[2]", "result": 70, "unit": "nM"}]}
{"smiles": "CC(C)N(C(=O)[C@H]1CCC2C3CC=C4C=C(C(=O)O)C=C[C@]4(C)C3CC[C@@]21C)C(C)C", "note": "(stereo partly drawn)", "values": [{"measurement": "pKi", "setting": "[1]", "result": 7.22}, {"measurement": "Ki app", "setting": "[2]", "result": 600, "unit": "nM"}]}
{"smiles": "CC(C)N(C(=O)[C@H]1CCC2C3CCC4=C(CCC(C(=O)O)=C4)C3CC[C@@]21C)C(C)C", "note": "(stereo partly drawn)", "values": [{"measurement": "Ki app", "setting": "[2]", "result": 290, "unit": "nM"}]}
{"smiles": "CC(C)N(C(=O)[C@H]1CC[C@H]2[C@@H]3CC[C@H]4CC(C(=O)O)CC[C@]4(C)[C@H]3CC[C@]12C)C(C)C", "note": "(stereo partly drawn)", "values": [{"measurement": "pKi", "setting": "[1]", "result": 5.66}, {"measurement": "Ki app", "setting": "[2]", "result": 340, "unit": "nM"}]}
{"smiles": "C[C@]12CCC(C(=O)O)=CC1=CCC1C2CC[C@@]2(C)C1CC[C@@H]2C#N", "note": "(stereo partly drawn)", "values": [{"measurement": "pKi", "setting": "[1]", "result": 6.10}, {"measurement": "Ki app", "setting": "[2]", "result": 140, "unit": "nM"}]}
{"smiles": "CC(C)N(C(=O)[C@H]1CCC2C3C=CC4=CC(C(=O)O)=CC[C@]4(C)C3CC[C@@]21C)C(C)C", "note": "(stereo partly drawn)", "values": [{"measurement": "Ki app", "setting": "[2]", "result": 300, "unit": "nM"}, {"measurement": "pKi", "setting": "[5]", "result": 8.15}]}
{"smiles": "CC(C)N(C(=O)[C@H]1CCC2C3CC[C@H]4C=C(C(=O)O)CC[C@]4(C)C3CC[C@@]21C)C(C)C", "note": "(stereo partly drawn)", "values": [{"measurement": "Ki app", "setting": "[6]", "result": 70, "unit": "nM"}, {"measurement": "pKi", "setting": "[7]", "result": 7.52}]}
{"smiles": "CC(C)N(C(=O)[C@H]1CCC2C3CC=C4C=C(C(=O)O)CC[C@]4(C)C3C=C[C@@]21C)C(C)C", "note": "(stereo partly drawn)", "values": [{"measurement": "pKi", "setting": "[1]", "result": 8.15}, {"measurement": "Ki app", "setting": "[2]", "result": 47, "unit": "nM"}]}
{"smiles": "CC(C)(C)NC(=O)[C@H]1CC[C@H]2[C@@H]3CC[C@H]4C=C(C(=O)O)CC[C@]4(C)[C@H]3CC[C@]12C", "values": [{"measurement": "pKi", "setting": "[1]", "result": 6.96}, {"measurement": "Ki app", "setting": "[2]", "result": 11, "unit": "nM"}]}
{"smiles": "CC(C)N(C(=O)[C@H]1CCC2C3CCC4=C[C@](O)(C(=O)O)CC[C@]4(C)C3CC[C@@]21C)C(C)C", "note": "(stereo partly drawn)", "values": [{"measurement": "pKi", "setting": "[1]", "result": 6.66}, {"measurement": "Ki app", "setting": "[2]", "result": "> 10000", "unit": "nM"}]}
{"smiles": "CC(C)N(C(=O)[C@H]1CCC2C3CC[C@H]4C=C(C(=O)O)C=C[C@]4(C)C3CC[C@@]21C)C(C)C", "note": "(stereo partly drawn)", "values": [{"measurement": "pKi", "setting": "[1]", "result": 7.21}, {"measurement": "Ki app", "setting": "[2]", "result": 65, "unit": "nM"}]}
{"smiles": "CC(C)N(C(=O)[C@H]1CCC2C3CC(F)=C4C=C(C(=O)O)CC[C@]4(C)C3CC[C@@]21C)C(C)C", "note": "(stereo partly drawn)", "values": [{"measurement": "pKi", "setting": "[1]", "result": 7.49}, {"measurement": "Ki app", "setting": "[2]", "result": 33, "unit": "nM"}]}
{"smiles": "CC(C)N(C(=O)[C@H]1CCC2C3CC(C(F)(F)F)=C4C=C(C(=O)O)CC[C@]4(C)C3CC[C@@]21C)C(C)C", "note": "(stereo partly drawn)", "values": [{"measurement": "pIC50", "setting": "[8]", "result": 6.15}, {"measurement": "Ki app", "setting": "[2]", "result": 1000, "unit": "nM"}]}
{"smiles": "CC(C)(C)NC(=O)[C@H]1CC[C@H]2[C@@H]3CC=C4C=C(C(=O)O)CC[C@]4(C)[C@H]3CC[C@]12C", "note": "[EPRISTERIDE]", "values": [{"measurement": "Ki app", "setting": "[9]", "result": 20, "unit": "nM"}]}
{"smiles": "CC(CO)[C@@H]1CCC2C3CCC4C=C(C(=O)O)CC[C@]4(C)C3CC[C@@]21C", "note": "(stereo partly drawn)", "values": [{"measurement": "pKi", "setting": "[1]", "result": 5.30}, {"measurement": "Ki app", "setting": "[2]", "result": 155, "unit": "nM"}]}
{"smiles": "CC(C)N(C(=O)[C@H]1CCC2C3CCC4=CC(C(=O)O)=CC[C@]4(C)C3CC[C@@]21C)C(C)C", "note": "(stereo partly drawn)", "values": [{"measurement": "pKi", "setting": "[1]", "result": 7.28}, {"measurement": "Ki app", "setting": "[2]", "result": 120, "unit": "nM"}]}
